Experimental data: ChEMBL document CHEMBL3045178, “Metabolites from Aspergillus fumigatus, an endophytic fungus associated with Melia azedarach, and their antifungal, antifeedant, and toxic activities” (J Agric Food Chem, 2012)
Converted amounts (≈) assume the structure as drawn.

Assays:
[1] = Toxicity in Artemia salina (brine shrimp) […]; assay type: organism-based; details: in vivo
Fusarium graminearum = test: Antifungal activity against Fusarium graminearum at 28 degC after 48 hr microbroth dilution method; assay type: functional
How it was run: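 Microbroth dilution in PD medium. Fungi were grown 18 h at 28 ± 0.5 °C and 150 rpm, then diluted to about 1 × 10^6 CFU. Compounds (2 mg/mL DMSO stock) were serially diluted in triplicate and fungal suspension added. Incubated 48 h at 28 ± 0.5 °C. MIC was the lowest concentration with no visible growth. Controls: DMSO, carbendazim, hymexazol.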

Botrytis cinerea = test: Antifungal activity against Botryotinia fuckeliana at 28 degC after 48 hr microbroth dilution method; assay type: functional
How it was run: (§1)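 Plant-pathogenic fungi isolated from infected plant organs. Fungi grown 18 h in PD medium at 28 ± 0.5 °C and 150 rpm, then diluted to about 1 × 10^6 CFU in PD medium. Compounds at 2 mg/mL DMSO stock, serially diluted in triplicate in PD medium in 96-well plates before the fungal suspension was added. DMSO served as negative control. After 48 h at 28 ± 0.5 °C, MIC taken as the lowest concentration with no visible growth.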

[2] = tested on: Fusarium oxysporum f. sp. vasinfectum; test: Antifungal activity against Fusarium oxysporum f. sp. vasinfectum at 28 degC after 48 hr microbroth dilution method; assay type: functional; how it was run: as §1
Mythimna separata = test: Antifeedant activity against Mythimna separata (Oriental armyworm) larvae assessed as antifeedant index by area of the leaf consumed; assay type: functional; design: concentration or dose not given beside the values
How it was run: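 Positive control prepared at 10 mg/mL in acetone; leaves treated with acetone alone served as control. Ten treated leaves and 10 larvae per Petri dish lined with moistened filter paper. Held at 25 ± 2 °C, 12L:12D, 65−80% rh. Leaf area consumed recorded after 48 h. AFI = (C − T)/C × 100%, from control and treated areas consumed. Three repetitions.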

Alternaria alternata = test: Antifungal activity against Alternaria alternata at 28 degC after 48 hr microbroth dilution method; assay type: functional; how it was run: as §1
Fusarium solani = test: Antifungal activity against Fusarium solani at 28 degC after 48 hr microbroth dilution method; assay type: functional; how it was run: as §1
[3] = tested on: Fusarium oxysporum f. sp. niveum; test: Antifungal activity against Fusarium oxysporum f. sp. niveum at 28 degC after 48 hr microbroth dilution method; assay type: functional; how it was run: as §1
[4] = tested on: Colletotrichum gloeosporioides; test: Antifungal activity against Colletotrichum gloeosporioides at 28 degC after 48 hr microbroth dilution method; assay type: functional; how it was run: as §1
Alternaria solani = test: Antifungal activity against Alternaria solani at 28 degC after 48 hr microbroth dilution method; assay type: functional; how it was run: as §1

In the case of O=C1N[C@@H](CO)C(=O)N2CCC[C@@H]12, the LC50 [1] is reported as greater than 100 µg/mL.

Work on O=C1N[C@@H](Cc2ccccc2)C(=O)N2C[C@H](O)C[C@H]12 yielded an LC50 [1] greater than 100 µg/mL.

For COc1ccc2c3c([nH]c2c1)[C@H](C=C(C)C)N1C(=O)[C@@H]2CCCN2C(=O)[C@@H]1C3 [FUMITREMORGIN], the MIC (Fusarium graminearum) was 12.5 µg/mL (≈ 32.9 µM), the LC50 [1] was 40.5 µg/mL (≈ 107 µM) and the MIC (Botrytis cinerea) was 12.5 µg/mL (≈ 32.9 µM). For the same compound, the MIC [2] was 50 µg/mL (≈ 132 µM), the AFI (Mythimna separata) was 15% and the MIC (Alternaria alternata) was 12.5 µg/mL (≈ 32.9 µM). For the same compound, the MIC (Fusarium solani) was 50 µg/mL (≈ 132 µM), the MIC [3] was 25 µg/mL (≈ 65.9 µM) and the MIC [4] was 12.5 µg/mL (≈ 32.9 µM). The MIC (Alternaria solani) was 25 µg/mL (≈ 65.9 µM).

Work on COc1ccc2c(c1)NC(=O)[C@@]21C=C2C(=O)N3CCC[C@H]3C(=O)N2[C@H]1C=C(C)C [SPIROTRYPROSTATIN B] yielded an LC50 [1] greater than 100 µg/mL.

Work on COc1ccc2c3c([nH]c2c1)[C@H](CC(C)(C)O)N1C(=O)[C@@H]2CCCN2C(=O)[C@@]1(O)[C@H]3OC yielded an MIC (Fusarium graminearum) of 6.25 µg/mL (≈ 14.1 µM), an LC50 [1] of 60.7 µg/mL (≈ 137 µM) and an MIC (Botrytis cinerea) of 6.25 µg/mL (≈ 14.1 µM). For the same compound, the MIC [2] was 25 µg/mL (≈ 56.4 µM), the MIC (Alternaria alternata) was 6.25 µg/mL (≈ 14.1 µM) and the MIC (Fusarium solani) was 25 µg/mL (≈ 56.4 µM). The MIC [3] was 12.5 µg/mL (≈ 28.2 µM), the MIC [4] was 6.25 µg/mL (≈ 14.1 µM) and the MIC (Alternaria solani) was 6.25 µg/mL (≈ 14.1 µM).

Work on C[C@@H]1NC(=O)[C@@H]2C[C@@H](O)CN2C1=O yielded an LC50 [1] of 66.1 µg/mL (≈ 359 µM).

Work on O=C1C[C@@H](O)[C@@H](O)c2cccc(O)c21 (relative stereo) yielded an LC50 [1] greater than 100 µg/mL.

O=C1CCC(O)c2cccc(O)c21 (centres undefined) [4,8-DIHYDROXY-1-TETRALONE] gave an MIC (Fusarium graminearum) of 12.5 µg/mL (≈ 70.2 µM), an LC50 [1] of 52.7 µg/mL (≈ 296 µM) and an MIC (Botrytis cinerea) of 12.5 µg/mL (≈ 70.2 µM). It also gave an MIC [2] of 50 µg/mL (≈ 281 µM), an MIC (Alternaria alternata) of 12.5 µg/mL (≈ 70.2 µM) and an MIC (Fusarium solani) of 50 µg/mL (≈ 281 µM). For the same compound, the MIC [3] was 25 µg/mL (≈ 140 µM), the MIC [4] was 12.5 µg/mL (≈ 70.2 µM) and the MIC (Alternaria solani) was 12.5 µg/mL (≈ 70.2 µM).

With O=C1N[C@@H](Cc2c[nH]c3ccccc23)C(=O)N2CCC[C@@H]12 [BREVIANAMIDE F] the LC50 [1] was 83.7 µg/mL (≈ 295 µM).

CC(=O)O[C@H]1C[C@@]2(C)[C@@H](CC[C@H]3[C@@]4(C)C=CC(=O)[C@@H](C)[C@@H]4[C@H](OC(C)=O)C(=O)[C@@]32C)/C1=C(\CCC=C(C)C)C(=O)O [HELVOLIC ACID] showed an MIC (Fusarium graminearum) of 6.25 µg/mL (≈ 11 µM), an LC50 [1] of 73.7 µg/mL (≈ 130 µM) and an MIC (Botrytis cinerea) of 6.25 µg/mL (≈ 11 µM). For the same compound, the MIC [2] was 25 µg/mL (≈ 44 µM), the AFI (Mythimna separata) was 7.5% and the MIC (Alternaria alternata) was 6.25 µg/mL (≈ 11 µM). For the same compound, the MIC (Fusarium solani) was 50 µg/mL (≈ 87.9 µM), the MIC [3] was 12.5 µg/mL (≈ 22 µM) and the MIC [4] was 6.25 µg/mL (≈ 11 µM). The MIC (Alternaria solani) was 12.5 µg/mL (≈ 22 µM).

Compound CC/C=C/[C@H](O)[C@H](O)C1=C(C)C(=O)[C@]2(O1)C(=O)N[C@@](OC)(C(=O)c1ccccc1)[C@H]2O [PSEUROTIN A1] has an LC50 [1] greater than 100 µg/mL.

In the case of C[C@@H]1CN(C)[C@@H]2Cc3c[nH]c4cccc(c34)[C@H]2[C@H]1O [FUMIGACLAVINE B], the LC50 [1] is reported as greater than 100 µg/mL.

Work on C[C@@H]1N[C@H]2N(C1=O)c1ccccc1[C@@]2(O)C[C@@H]1C(=O)N[C@](C)(O)c2nc3ccccc3c(=O)n21 [3-HYDROXYFUMIQUINAZOLINE A] yielded an MIC (Fusarium graminearum) of 12.5 µg/mL (≈ 27.1 µM), an LC50 [1] of 80.8 µg/mL (≈ 175 µM) and an MIC (Botrytis cinerea) of 12.5 µg/mL (≈ 27.1 µM). The MIC [2] was 50 µg/mL (≈ 108 µM), the AFI (Mythimna separata) was 7.5% and the MIC (Alternaria alternata) was 12.5 µg/mL (≈ 27.1 µM). The MIC (Fusarium solani) was 100 µg/mL (≈ 217 µM), the MIC [3] was 50 µg/mL (≈ 108 µM) and the MIC [4] was 12.5 µg/mL (≈ 27.1 µM). It also gave an MIC (Alternaria solani) of 12.5 µg/mL (≈ 27.1 µM).

Work on CC/C=C\[C@H](O)[C@H](O)C1=C(C)C(=O)[C@]2(O1)C(=O)N[C@@](OC)(C(=O)c1ccccc1)[C@@H]2O [PSEUROTIN A] yielded an LC50 [1] greater than 100 µg/mL.

With C[C@@H]1NC(=O)[C@@H](Cc2c[nH]c3ccccc23)n2c1nc1ccccc1c2=O [FUMIQUINAZOLINE F] the MIC (Fusarium graminearum) was 12.5 µg/mL (≈ 34.9 µM), the LC50 [1] was 55.3 µg/mL (≈ 154 µM) and the MIC (Botrytis cinerea) was 12.5 µg/mL (≈ 34.9 µM). The MIC [2] was 50 µg/mL (≈ 140 µM), the AFI (Mythimna separata) was 30% and the MIC (Alternaria alternata) was 12.5 µg/mL (≈ 34.9 µM). The MIC (Fusarium solani) was 50 µg/mL (≈ 140 µM), the MIC [3] was 25 µg/mL (≈ 69.8 µM) and the MIC [4] was 12.5 µg/mL (≈ 34.9 µM). For the same compound, the MIC (Alternaria solani) was 25 µg/mL (≈ 69.8 µM).

Work on O=C1CNC(=O)[C@H](Cc2ccccc2)N1 yielded an LC50 [1] greater than 100 µg/mL.

Work on COc1ccc2c(C[C@@H]3NC(=O)[C@@H]4CCCN4C3=O)c(CC=C(C)C)[nH]c2c1 [TRYPROSTATIN A] yielded an LC50 [1] of 44.8 µg/mL (≈ 117 µM).

Work on COc1ccc2c3c([nH]c2c1)[C@H](CC(C)(C)O)N1C(=O)[C@@H]2CCCN2C(=O)[C@@]1(O)[C@H]3O yielded an MIC (Fusarium graminearum) of 25 µg/mL (≈ 58.2 µM), an LC50 [1] of 73.2 µg/mL (≈ 170 µM) and an MIC (Botrytis cinerea) of 25 µg/mL (≈ 58.2 µM). For the same compound, the MIC [2] was 50 µg/mL (≈ 116 µM), the MIC (Alternaria alternata) was 25 µg/mL (≈ 58.2 µM) and the MIC (Fusarium solani) was 50 µg/mL (≈ 116 µM). It also gave an MIC [3] of 25 µg/mL (≈ 58.2 µM), an MIC [4] of 25 µg/mL (≈ 58.2 µM) and an MIC (Alternaria solani) of 25 µg/mL (≈ 58.2 µM).

With O=C1N[C@@H](CO)C(=O)N2C[C@H](O)C[C@@H]12 the LC50 [1] was greater than 100 µg/mL.
